# Source: PubChem BioAssay (Broad Institute)
# An excerpt weighted towards active compounds, which were near 1.4% of everything screened.
# CDK5 p35 inh: inhibitors of human CDK5/p35 kinase; actives 0.01% (n = 330,000); Recombinant CDK5/p35, ADP-Glo luminescence, 60 min; Q00535+Q15078; inhibition, % at 10 µM;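 active = highest replicate inhibition of at least 50% and at least 75% of replicates reaching 50%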
# Env fusion inh: blocks HIV Env-driven cell-cell fusion; HeLa-JRFL Env/CEM21 cell fusion, luciferase; inhibition, % at 12.3 µM; actives 1.1% (n = 360,000);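 active = mean replicate inhibition score of at least 50 and every replicate individually at or above 50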
# GSK3 alpha inh: inhibitors of human GSK-3 alpha kinase; ADP-Glo luminescence, 60 min; inhibition, % at 10 µM; actives 0.1% (n = 320,000);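 active = more than half of replicates show inhibition above 20%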;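 also: GST-tagged GSK-3 alpha with peptide substrate and 25 µM ATP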
# Target sequence (P49840 whole entry, looked up): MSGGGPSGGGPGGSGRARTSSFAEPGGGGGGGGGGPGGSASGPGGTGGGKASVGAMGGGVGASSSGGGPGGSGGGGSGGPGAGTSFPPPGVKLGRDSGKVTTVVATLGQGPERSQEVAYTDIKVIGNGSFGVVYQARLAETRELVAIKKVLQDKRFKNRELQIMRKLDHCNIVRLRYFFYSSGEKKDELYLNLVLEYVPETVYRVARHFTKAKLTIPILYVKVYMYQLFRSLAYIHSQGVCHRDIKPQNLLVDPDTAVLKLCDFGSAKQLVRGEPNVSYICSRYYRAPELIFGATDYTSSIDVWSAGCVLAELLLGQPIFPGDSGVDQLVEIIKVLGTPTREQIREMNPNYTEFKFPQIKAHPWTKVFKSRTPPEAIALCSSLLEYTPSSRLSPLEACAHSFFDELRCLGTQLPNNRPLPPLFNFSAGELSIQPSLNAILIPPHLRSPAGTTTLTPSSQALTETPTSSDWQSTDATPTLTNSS
# GSIS activator: primary screen for activators of insulin secretion dependent on glucose, INS-1E cells, GLuc reporter luminescence | AID 743287 | INS-1E GLuc reporter insulin secretion, 2-3 h | activation, % at 16.6 µM | actives 0.61% (n = 370,000);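 active = lowest replicate activation of at least 40%, so every replicate reaches that level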
# STK33 kinase inh: blocks human STK33 kinase activity. inhibition, % at 10 µM. actives 0.073% (n = 320,000). purified STK33, MBP phosphorylation, ADP-Glo luminescence;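 active = inhibition at or above 25%, using the most active replicate where run in duplicate; inactive = inhibition below 25%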
# GSK3beta inhib: blocks human GSK3beta kinase activity | GST-GSK3beta kinase, ADP-Glo luminescence, 60 min; active compounds read low | activity score (negative = inhibition), % at 10 µM | actives 0.038% (n = 300,000) | AID 2097;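 active = more than half of replicate wells score below -50%, meaning over 50% inhibition versus plate controls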
#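 Assay system: GST-tagged human GSK3beta kinase, cell-free; Input: 1.6 ng GSK3beta; Medium: Tris/MgCl2 kinase buffer; Timing: 60 min enzyme reaction, room temperature; Signal: ADP-Glo luminescence quantifying ADP generated by kinase; Evaluation: score relative to plate controls; Benchmarks: DMSO neutral wells and GW8510 at 20 µM as positive.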
# A number is an active result; - = inactive; . = no result given; + = active, no number; ! = not active in a repeat; [ ] = dose if it differs, or a comment.
SMILES,CDK5 p35 inh,Env fusion inh,GSK3 alpha inh,GSIS activator,STK33 kinase inh,GSK3beta inhib
C=CCOc1ccc(/C=C/C(=O)OCC(=O)NCC2CCCCC2)cc1,-,-,-,-,-,-
O=C(N/N=C/c1sc(N2CCOCC2)nc1-c1ccccc1)c1cccc(S(=O)(=O)N2CCCC2)c1,-,56,.,.,.,-
COc1ccccc1NC(=O)Oc1ccc(C(C)=O)cc1,-,59,-,.,-,-
Cc1oc2c(Cl)c(Cl)c(O)c(CN(C)C)c2c1C(=O)c1ccc(Cl)cc1,-,64.2,69.5,-,-,-
O=C(CCCn1c(=S)[nH]c2cc3c(cc2c1=O)OCO3)N1CCN(c2ccc(Cl)cc2)CC1,-,98.5,-,.,-,-
C[C@@H]1CN([C@@H](C)CO)C(=O)Cc2cc(NC(=O)CCCN(C)C)ccc2O[C@H]1CN(C)CC1CCCCC1,.,-,.,-,.,.
CC(=O)N1[C@@H]2c3cccc(=O)n3C[C@@H]2[C@@H](CO)[C@@H]1C(=O)NCc1ccccc1F,.,-,.,-,.,.
Cc1noc(C)c1S(=O)(=O)Nc1ccc2c(c1)C(=O)N([C@H](C)CO)C[C@H](C)[C@H](CN(C)S(=O)(=O)c1cn(C)cn1)OCCCC[C@H](C)O2,.,-,.,-,.,.
CCC(=O)N1C[C@H](C)[C@@H](OC)CN(C)C(=O)c2cc(NC(=O)Nc3ccccc3)ccc2OC[C@H]1C,.,-,.,-,.,.
Cc1ccc(S(=O)(=O)N2CC3(O)CN(C(=O)OC(C)C)N(C(=O)OC(C)C)CC3(OC(=O)NCC3CCCCC3)C2)cc1 (configuration not stated),.,73,.,-,.,.
Cc1cccc(C(=O)N2CCC(=O)N(C(COCc3ccccc3)Cc3ccccc3)CC2)c1 (configuration not stated),-,-,-,-,-,-
C=CCn1c(SCC(=O)Nc2nc(C)cs2)nnc1C(NC(=O)c1ccccc1)C(C)C (configuration not stated),-,111.8,-,.,-,-
Cc1cccc(CN2CCN(CC(=O)NCCCN3CCN(c4ccc(F)cc4)CC3)C2=O)c1,-,59,-,.,-,-
CC(C)CCN(N=O)[C@@H](Cc1ccccc1)CN(N=O)[C@@H](Cc1ccccc1)CN(C)N=O,-,93,-,-,-,-
COCC(=O)Nc1ccc2c(c1)C(=O)N(C)C[C@@H](OC)[C@@H](C)CN(Cc1ccccn1)[C@H](C)CO2,.,-,.,-,.,.
COc1ccc(S(=O)(=O)N2C[C@@H](O)COC[C@@H]3O[C@H](CC(=O)NCc4ccc(Cl)c(Cl)c4)CC[C@H]32)cc1,.,-,.,-,.,.
C[C@@H]1CN([C@@H](C)CO)C(=O)c2cccc(NC(=O)Nc3ccc(C(F)(F)F)cc3)c2O[C@H]1CN(C)Cc1ccc(Cl)c(Cl)c1,.,85[16.7 µM],.,44,.,.
CCOC(=O)C1=C(C)Nc2nc(SCc3cccnc3)nn2C1c1ccc(OC)cc1 (configuration not stated),-,61.5,-,-,-,-
Cc1ccc(N(CC(O)Cn2c3ccccc3c3ccccc32)S(C)(=O)=O)cc1 (configuration not stated),-,.,-,-,-,-
N#Cc1c(Cl)nsc1NC(=O)c1ccccc1,-,59.9,-,-,-,-
C[C@H](CO)N1C[C@H](C)[C@@H](CN(C)C(=O)[C@H](Cc2ccccc2)N(C)C)OCc2ccccc2-c2c(n(C)c3ccccc23)C1=O,.,60[16.7 µM],.,-,.,.
Cc1nn(C(=O)c2cccc([N+](=O)[O-])c2)c(C)c1Br,-,-,-,-,-,-
CC(C)OCC(O)CN1CCC(Cc2ccccc2)CC1 (configuration not stated),-,-,-,44,-,-
CCOC(=O)[C@@H]1[C@H]2COc3ccccc3[C@@H]2N2C(=O)N(c3cccc(F)c3)C(=O)[C@]12C,-,-,-,-,-,-
COCC(=O)N1CC2(CN(Cc3nccs3)C2)c2c(n(C)c3cc(OC)ccc23)[C@H]1CO,.,.,.,-,.,.
SMILES,CDK5 p35 inh,Env fusion inh,GSK3 alpha inh,GSIS activator,STK33 kinase inh,GSK3beta inhib
CCCCCCCCN1C(=O)[C@H](CC(=O)N2CCCCC2)C[C@@]2(C(=O)OC)CC(C)(C)CC=C12,.,-,.,81,.,.
CC1=C(C(=O)OCc2ccccc2)C(c2cccnc2)c2c(n(C)c(=O)n(C)c2=O)N1 (configuration not stated),-,.,-,42.5!,-,-
COc1cc2c(cc1OC)CN(C(=O)CCOc1ccccc1)CC2,-,-,-,-,-,-
CCCc1cc(=O)oc2cc(C)cc(OCC(=O)Nc3ccc(S(N)(=O)=O)cc3)c12,-,-,-,138.8,-,-
CC(C)(C)NC(=O)C(c1ccc(-c2ccccc2)cc1)n1c(=O)c(-c2ccccc2)nc2ccccc21 (configuration not stated),.,-,.,-,.,.
COC(=O)C1=C(C)N(Cc2cccc(C(F)(F)F)c2)C(=NCc2ccc(OC)cc2)NC1c1cccc(Cl)c1 (configuration not stated),.,-,.,+,.,.
CN1CC(c2ccc(Cl)c(Cl)c2)[C@@]2(COc3ccccc3C2=O)[C@@]12C(=O)Nc1ccccc12 (some centres not stated),-,103.1,-,.,-,-
Cc1sc2ncnc(SCC(=O)N3CCN(C(=O)c4ccco4)CC3)c2c1C,-,.,.,-,.,-
Cc1noc(C)c1S(=O)(=O)N(C)C[C@@H]1Oc2ccc(NS(=O)(=O)c3cccs3)cc2CC(=O)N([C@H](C)CO)C[C@H]1C,.,-,.,-,.,.
CCCCN1C=CC(=C2C(=O)c3ccccc3C2=O)C=C1,-,84,-,-,-,-
CCCC(=O)Nc1ccc2c(c1)C(=O)N(C)[C@@H]1CC[C@H](CC(=O)NCCN3CCCCC3)O[C@H]1CO2,.,-,.,-,.,.
COc1ccc(NC(C)=O)cc1NC(=O)C1CCCN1C(=O)c1cccs1 (configuration not stated),-,64,.,-,.,.
Oc1ccc(/C=N/Nc2ccnc3cc(Cl)ccc23)c(O)c1O,-,-,-,-,-,.
C[C@H](CO)N1C[C@H](C)[C@@H](CN(C)Cc2ccc3c(c2)OCO3)OCCCC[C@H](C)Oc2ccc(NS(=O)(=O)c3ccc(Cl)cc3)cc2C1=O,.,-,.,-,.,.
C[C@H]1CN([C@@H](C)CO)C(=O)c2cc(NS(C)(=O)=O)ccc2O[C@H]1CN(C)Cc1ccncc1,.,-,.,-,.,.
COC(=O)c1c(NC(=O)c2cccc([N+](=O)[O-])c2)sc(C(N)=O)c1C,-,-,-,-,-,-
CN1/C(=C/C=C(/C#N)C(N)=O)C(C)(C)c2ccccc21,-,.,63,.,-,-
CCc1nnc(NC(=O)c2cccc(OC)c2)s1,-,.,-,.,-,-
N#Cc1ccc(CSc2nnc(-c3ccncc3)o2)cc1,-,-,-,-,-,-
C[C@H]1CN([C@@H](C)CO)C(=O)c2cc(NC(=O)Nc3ccccc3)ccc2O[C@H]1CN(C)S(=O)(=O)c1ccc(Cl)cc1,.,.,.,-,.,.
CO[C@@H](CN(C)C(=O)c1cnccn1)[C@@H](C)CN([C@H](C)CO)S(=O)(=O)c1ccc(Cl)cc1,.,.,.,-,.,.
O=C(C[C@H]1C[C@@H]2c3cc(NS(=O)(=O)c4ccc(F)cc4)ccc3O[C@@H]2[C@H](CO)O1)NCc1ccccc1F,.,-,.,-,.,.
Cc1ccc(C)c(NS(=O)(=O)c2cc(C(=O)Nc3ccccc3-c3ccccc3)ccc2C)c1,-,71,-,-,-,-
COc1ccc(NC(=O)N(C)C[C@@H]2Oc3cc(C#CCC(C)C)ccc3S(=O)(=O)N([C@H](C)CO)C[C@@H]2C)cc1,.,.,.,-,.,.
CCC(C(=O)NC(C)(C)C)n1c(C(c2ccccc2)c2ccccc2)nc2ccccc21 (configuration not stated),.,86,.,-,.,.
O=C(CSc1c(Cl)cccc1Cl)NC1CCCc2ccccc21 (configuration not stated),-,-,.,41,.,-
